We go through 3 molecules from ChEMBL document CHEMBL4118021, “Studies of TAK1-centered polypharmacology with novel covalent TAK1 inhibitors” (Bioorg Med Chem, 2017).

In assay [1] the target is Tropomyosin alpha-1 chain (Homo sapiens) (UniProt P09493). Briefly: Binding affinity to TPM1 in human NCI-H358 cells at 1 uM by mass spectrometry based pull down assay. The assay is classed as cell-based.
Assay [2] has as its target Transmembrane protein 263 (Homo sapiens) (UniProt Q8WUH6). Put plainly: Binding affinity to TMEM263 in human NCI-H23 cells at 1 uM by mass spectrometry based pull down assay. Type of assay: cell-based.
The target in assay [3] is Casein kinase II subunit beta (Homo sapiens) (UniProt P67870). Briefly: Binding affinity to CSNK2B in human NCI-H23 cells at 1 uM by mass spectrometry based pull down assay. Type of assay: cell-based.
Casein kinase II subunit beta (Homo sapiens), sequence (P67870 whole entry): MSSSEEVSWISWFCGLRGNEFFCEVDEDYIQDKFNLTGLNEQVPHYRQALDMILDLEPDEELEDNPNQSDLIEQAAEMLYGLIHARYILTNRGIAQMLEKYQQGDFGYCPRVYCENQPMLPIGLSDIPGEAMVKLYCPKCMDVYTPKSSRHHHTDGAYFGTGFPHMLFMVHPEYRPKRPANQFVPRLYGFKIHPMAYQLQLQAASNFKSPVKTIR
The target of assay [4] is Coatomer subunit beta (Homo sapiens) (UniProt P53618). Put plainly: Binding affinity to COPB1 in human NCI-H23 cells at 1 uM by mass spectrometry based pull down assay. The assay is classed as cell-based.
Coatomer subunit beta (Homo sapiens), sequence (P53618 whole entry): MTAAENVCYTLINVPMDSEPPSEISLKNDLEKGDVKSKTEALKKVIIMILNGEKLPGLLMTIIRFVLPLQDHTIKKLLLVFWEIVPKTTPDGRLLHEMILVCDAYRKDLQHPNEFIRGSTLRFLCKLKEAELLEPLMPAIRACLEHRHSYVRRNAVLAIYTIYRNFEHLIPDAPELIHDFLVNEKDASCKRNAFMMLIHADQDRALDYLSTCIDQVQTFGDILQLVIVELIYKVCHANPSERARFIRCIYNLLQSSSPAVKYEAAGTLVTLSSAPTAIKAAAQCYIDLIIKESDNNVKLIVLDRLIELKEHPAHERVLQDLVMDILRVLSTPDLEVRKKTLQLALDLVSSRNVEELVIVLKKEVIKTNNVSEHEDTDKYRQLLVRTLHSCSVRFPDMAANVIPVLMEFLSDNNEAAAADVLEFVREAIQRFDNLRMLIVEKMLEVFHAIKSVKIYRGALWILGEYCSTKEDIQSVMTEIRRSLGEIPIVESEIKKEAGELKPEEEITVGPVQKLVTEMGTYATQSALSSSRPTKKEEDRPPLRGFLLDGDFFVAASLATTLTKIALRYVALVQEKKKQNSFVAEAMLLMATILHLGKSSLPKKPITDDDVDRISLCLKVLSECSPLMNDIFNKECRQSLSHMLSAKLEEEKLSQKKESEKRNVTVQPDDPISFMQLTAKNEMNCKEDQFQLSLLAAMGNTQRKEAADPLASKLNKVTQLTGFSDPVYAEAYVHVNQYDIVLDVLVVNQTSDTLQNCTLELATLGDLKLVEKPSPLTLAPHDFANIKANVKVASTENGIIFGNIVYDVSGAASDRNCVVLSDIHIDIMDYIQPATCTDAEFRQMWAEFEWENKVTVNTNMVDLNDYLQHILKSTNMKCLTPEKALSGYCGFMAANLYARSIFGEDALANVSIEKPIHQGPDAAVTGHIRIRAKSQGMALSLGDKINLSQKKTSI
For assay [5], the target named is Deaminated glutathione amidase (Homo sapiens) (UniProt Q86X76). Put plainly: Binding affinity to NIT1 in human NCI-H358 cells at 1 uM by mass spectrometry based pull down assay. The assay is classed as cell-based.
Assay [6] concerns the target Acidic leucine-rich nuclear phosphoprotein 32 family member A (Homo sapiens) (UniProt P39687). Briefly: Binding affinity to ANP32A in human NCI-H23 cells at 1 uM by mass spectrometry based pull down assay. Type of assay: cell-based.
Assay [7] has as its target Dynamin-binding protein (Homo sapiens) (UniProt Q6XZF7). Put plainly: Binding affinity to DNMBP in human NCI-H23 cells at 1 uM by mass spectrometry based pull down assay. Type of assay: cell-based.
Assay [8] addresses Carbonyl reductase [NADPH] 1 (Homo sapiens) (UniProt P16152). Briefly: Binding affinity to CBR1 in human NCI-H358 cells at 1 uM by mass spectrometry based pull down assay. The assay is classed as cell-based.
Assay [9] concerns the target TBC1 domain family member 15 (Homo sapiens) (UniProt Q8TC07). Put plainly: Binding affinity to TBC1D15 in human NCI-H358 cells at 1 uM by mass spectrometry based pull down assay. Type of assay: cell-based.
Assay [10] has as its target Nuclear receptor-binding factor 2 (Homo sapiens) (UniProt Q96F24). Briefly: Binding affinity to NRBF2 in human NCI-H23 cells at 1 uM by mass spectrometry based pull down assay. Type of assay: cell-based.
Assay [11] concerns the target Protein transport protein Sec16A (Homo sapiens) (UniProt O15027). Put plainly: Binding affinity to SEC16A in human NCI-H358 cells at 1 uM by mass spectrometry based pull down assay. The assay is classed as cell-based.
The target in assay [12] is T1, Dual specificity mitogen-activated protein kinase kinase 3 (Homo sapiens) (UniProt P46734).
T1 sequence (whole entry): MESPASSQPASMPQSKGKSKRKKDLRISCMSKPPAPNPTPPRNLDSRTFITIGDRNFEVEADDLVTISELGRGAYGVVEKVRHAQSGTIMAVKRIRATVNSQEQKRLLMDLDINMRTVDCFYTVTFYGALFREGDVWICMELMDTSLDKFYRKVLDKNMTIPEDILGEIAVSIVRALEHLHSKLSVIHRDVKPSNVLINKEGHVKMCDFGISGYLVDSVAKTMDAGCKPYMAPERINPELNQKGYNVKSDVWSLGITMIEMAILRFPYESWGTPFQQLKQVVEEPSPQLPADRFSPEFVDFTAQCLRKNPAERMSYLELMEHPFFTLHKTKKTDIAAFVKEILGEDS
Put plainly: Binding affinity to MAP2K3 in human NCI-H23 cells at 1 uM by mass spectrometry based pull down assay. Type of assay: cell-based.

In assay [13] the target is Aldehyde dehydrogenase family 3 member A2 (Homo sapiens) (UniProt P51648). Put plainly: Binding affinity to ALDH3A2 in human NCI-H358 cells at 1 uM by mass spectrometry based pull down assay. The assay is classed as cell-based.
Assay [14] deals with 14-3-3 protein eta (Homo sapiens) (UniProt Q04917). Briefly: Binding affinity to YWHAH in human NCI-H358 cells at 1 uM by mass spectrometry based pull down assay. Type of assay: cell-based.
14-3-3 protein eta (Homo sapiens), sequence (Q04917 whole entry): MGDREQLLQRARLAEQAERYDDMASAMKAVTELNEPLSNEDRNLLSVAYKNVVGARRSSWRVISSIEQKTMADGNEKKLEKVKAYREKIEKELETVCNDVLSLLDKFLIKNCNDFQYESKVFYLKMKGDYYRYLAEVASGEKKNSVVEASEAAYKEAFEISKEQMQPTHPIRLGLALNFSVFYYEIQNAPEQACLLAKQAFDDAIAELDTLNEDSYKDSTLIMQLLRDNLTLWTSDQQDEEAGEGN
Assay [15] has as its target Glycogen synthase kinase-3 beta (Homo sapiens) (UniProt P49841). Put plainly: Binding affinity to GSK3B in human NCI-H23 cells at 1 uM by mass spectrometry based pull down assay. The assay is classed as cell-based.
A further assay concerns the target Plastin-2 (Homo sapiens) (UniProt P13796). Put plainly: Binding affinity to LCP1 in human NCI-H358 cells at 1 uM by mass spectrometry based pull down assay. The assay is classed as cell-based.
In assay [16] the target is NAD(P)H dehydrogenase [quinone] 1 (Homo sapiens) (UniProt P15559). Put plainly: Binding affinity to NQO1 in human NCI-H23 cells at 1 uM by mass spectrometry based pull down assay. Type of assay: cell-based.
Assay [17] deals with Tubulin beta-2A chain (Homo sapiens) (UniProt Q13885). Briefly: Binding affinity to TUBB2A in human NCI-H358 cells at 1 uM by mass spectrometry based pull down assay. Type of assay: cell-based.
Tubulin beta-2A chain (Homo sapiens), sequence (Q13885 whole entry): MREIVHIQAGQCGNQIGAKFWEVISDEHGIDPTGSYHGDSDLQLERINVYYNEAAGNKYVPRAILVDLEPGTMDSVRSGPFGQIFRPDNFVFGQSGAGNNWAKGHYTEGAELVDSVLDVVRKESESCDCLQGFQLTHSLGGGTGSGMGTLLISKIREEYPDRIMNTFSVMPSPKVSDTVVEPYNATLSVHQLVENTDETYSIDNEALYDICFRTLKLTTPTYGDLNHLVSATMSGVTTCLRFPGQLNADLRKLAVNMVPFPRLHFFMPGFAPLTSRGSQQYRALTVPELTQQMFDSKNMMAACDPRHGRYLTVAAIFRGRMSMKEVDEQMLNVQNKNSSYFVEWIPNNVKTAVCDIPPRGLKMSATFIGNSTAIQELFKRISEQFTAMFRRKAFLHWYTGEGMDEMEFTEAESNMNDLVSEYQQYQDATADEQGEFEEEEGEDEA
The target of assay [18] is Cyclin-dependent kinase 4 (Homo sapiens) (UniProt P11802). Put plainly: Binding affinity to CDK4 in human NCI-H23 cells at 1 uM by mass spectrometry based pull down assay. Type of assay: cell-based.
Assay [19] concerns the target T2, Mitogen-activated protein kinase kinase kinase 7 (Homo sapiens) (UniProt O43318).
T2 sequence (whole entry): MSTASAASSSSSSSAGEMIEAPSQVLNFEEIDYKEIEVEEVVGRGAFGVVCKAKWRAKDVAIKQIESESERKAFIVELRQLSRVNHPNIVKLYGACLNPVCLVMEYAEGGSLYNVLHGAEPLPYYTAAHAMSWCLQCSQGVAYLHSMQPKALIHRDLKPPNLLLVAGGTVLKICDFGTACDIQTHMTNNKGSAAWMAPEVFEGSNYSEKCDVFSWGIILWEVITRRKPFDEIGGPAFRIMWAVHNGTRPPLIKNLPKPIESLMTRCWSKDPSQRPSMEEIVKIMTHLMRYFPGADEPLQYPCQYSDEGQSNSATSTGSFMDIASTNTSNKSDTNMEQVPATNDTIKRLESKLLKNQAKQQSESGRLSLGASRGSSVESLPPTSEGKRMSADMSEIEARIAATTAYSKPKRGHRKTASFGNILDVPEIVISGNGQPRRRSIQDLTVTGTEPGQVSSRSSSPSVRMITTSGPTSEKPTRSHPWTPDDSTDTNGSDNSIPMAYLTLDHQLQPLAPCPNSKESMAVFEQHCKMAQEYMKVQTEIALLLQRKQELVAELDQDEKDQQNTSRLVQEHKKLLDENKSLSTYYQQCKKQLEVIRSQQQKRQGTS
Briefly: Inhibition of TAK1 in RA patient-derived synovial fibroblasts assessed as inhibition of poly(I:C)-induced cytokine secretion at 3 uM preincubated for 3 hrs followed by poly(I:C) stimulation measured after 18 hrs by sandwich immunoassay. A digest of the protocol: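 Primary RA synovial fibroblasts (donor RA2159) seeded 1000 cells/well and grown ~24 h at 37 °C, 5% CO2. Starved overnight in basal medium, then ~4 h in basal medium with 0.1% BSA. Two adjacent wells pooled per replicate, in biological duplicate. Supernatants diluted 1:3 and run on Luminex 27-plex/21-plex sandwich immunoassays for 48 analytes, with spiked-ligand and mock-supernatant background controls.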

For assay [20], the target named is T1, Dual specificity mitogen-activated protein kinase kinase 3 (Homo sapiens). Briefly: Inhibition of full length human MEK3 (1 to 318 residues) expressed in mammalian expression system assessed as enzyme activity at 10 uM by KINOMEScan assay relative to control. Further details: scale not given: the % may be the effect or the level left. In short, it runs like this: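 In vitro ATP-site competition binding assay (KinomeScan) across a panel of 456 kinases. Compound was tested at 1 and 10 μM. The read-out is the binding inhibition score relative to control.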

Active and inactive are the calls of the source. The calls are words filed in the database; no cut-off is given here.

Acidic leucine-rich nuclear phosphoprotein 32 family member A (Homo sapiens), sequence (P39687 whole entry): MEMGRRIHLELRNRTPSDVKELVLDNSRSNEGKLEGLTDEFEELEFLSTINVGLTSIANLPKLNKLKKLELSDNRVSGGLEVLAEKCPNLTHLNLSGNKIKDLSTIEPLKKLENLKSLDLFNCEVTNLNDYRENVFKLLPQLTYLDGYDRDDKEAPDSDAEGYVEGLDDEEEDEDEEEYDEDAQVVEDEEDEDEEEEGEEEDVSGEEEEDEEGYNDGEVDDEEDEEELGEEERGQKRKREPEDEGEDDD
Dynamin-binding protein (Homo sapiens), sequence (Q6XZF7 whole entry): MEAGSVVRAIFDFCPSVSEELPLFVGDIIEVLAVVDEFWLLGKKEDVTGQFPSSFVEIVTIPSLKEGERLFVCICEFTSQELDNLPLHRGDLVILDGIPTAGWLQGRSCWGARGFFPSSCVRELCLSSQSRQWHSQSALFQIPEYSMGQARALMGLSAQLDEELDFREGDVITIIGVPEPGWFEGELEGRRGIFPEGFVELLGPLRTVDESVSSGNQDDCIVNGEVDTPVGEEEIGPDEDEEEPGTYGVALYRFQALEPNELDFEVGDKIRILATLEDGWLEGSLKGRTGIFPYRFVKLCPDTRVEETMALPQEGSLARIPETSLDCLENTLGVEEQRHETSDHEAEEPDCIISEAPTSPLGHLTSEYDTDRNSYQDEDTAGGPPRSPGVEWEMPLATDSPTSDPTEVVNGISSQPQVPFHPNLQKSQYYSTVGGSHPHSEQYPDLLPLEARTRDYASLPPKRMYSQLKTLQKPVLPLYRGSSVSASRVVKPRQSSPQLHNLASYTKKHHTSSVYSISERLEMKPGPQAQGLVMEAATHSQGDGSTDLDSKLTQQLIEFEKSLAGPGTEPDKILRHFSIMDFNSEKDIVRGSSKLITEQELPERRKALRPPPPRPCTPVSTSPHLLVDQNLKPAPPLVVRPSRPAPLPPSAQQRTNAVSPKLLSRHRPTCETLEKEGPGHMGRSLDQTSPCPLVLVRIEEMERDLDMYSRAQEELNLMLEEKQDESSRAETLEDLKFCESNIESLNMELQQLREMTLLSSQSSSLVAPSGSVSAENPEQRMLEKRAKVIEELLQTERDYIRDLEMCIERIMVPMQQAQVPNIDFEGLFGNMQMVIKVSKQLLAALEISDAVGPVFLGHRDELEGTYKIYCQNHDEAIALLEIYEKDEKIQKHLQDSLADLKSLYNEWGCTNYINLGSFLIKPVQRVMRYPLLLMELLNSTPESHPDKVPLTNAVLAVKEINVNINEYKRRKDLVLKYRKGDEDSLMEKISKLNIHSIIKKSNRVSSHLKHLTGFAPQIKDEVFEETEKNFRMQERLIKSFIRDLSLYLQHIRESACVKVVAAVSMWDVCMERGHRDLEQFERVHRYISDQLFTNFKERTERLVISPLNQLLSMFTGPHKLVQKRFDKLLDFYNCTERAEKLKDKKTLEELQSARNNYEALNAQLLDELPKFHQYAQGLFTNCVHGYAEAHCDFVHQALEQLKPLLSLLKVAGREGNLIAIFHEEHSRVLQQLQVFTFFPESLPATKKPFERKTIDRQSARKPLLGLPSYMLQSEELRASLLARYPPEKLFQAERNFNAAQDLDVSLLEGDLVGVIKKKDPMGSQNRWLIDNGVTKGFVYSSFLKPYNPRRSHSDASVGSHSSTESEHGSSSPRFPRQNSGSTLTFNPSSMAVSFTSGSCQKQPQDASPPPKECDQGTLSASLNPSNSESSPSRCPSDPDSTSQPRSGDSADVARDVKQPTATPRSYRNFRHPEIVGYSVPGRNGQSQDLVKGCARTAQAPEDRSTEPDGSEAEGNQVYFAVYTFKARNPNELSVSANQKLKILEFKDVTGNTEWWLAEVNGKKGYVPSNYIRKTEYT
Plastin-2 (Homo sapiens), sequence (P13796 whole entry): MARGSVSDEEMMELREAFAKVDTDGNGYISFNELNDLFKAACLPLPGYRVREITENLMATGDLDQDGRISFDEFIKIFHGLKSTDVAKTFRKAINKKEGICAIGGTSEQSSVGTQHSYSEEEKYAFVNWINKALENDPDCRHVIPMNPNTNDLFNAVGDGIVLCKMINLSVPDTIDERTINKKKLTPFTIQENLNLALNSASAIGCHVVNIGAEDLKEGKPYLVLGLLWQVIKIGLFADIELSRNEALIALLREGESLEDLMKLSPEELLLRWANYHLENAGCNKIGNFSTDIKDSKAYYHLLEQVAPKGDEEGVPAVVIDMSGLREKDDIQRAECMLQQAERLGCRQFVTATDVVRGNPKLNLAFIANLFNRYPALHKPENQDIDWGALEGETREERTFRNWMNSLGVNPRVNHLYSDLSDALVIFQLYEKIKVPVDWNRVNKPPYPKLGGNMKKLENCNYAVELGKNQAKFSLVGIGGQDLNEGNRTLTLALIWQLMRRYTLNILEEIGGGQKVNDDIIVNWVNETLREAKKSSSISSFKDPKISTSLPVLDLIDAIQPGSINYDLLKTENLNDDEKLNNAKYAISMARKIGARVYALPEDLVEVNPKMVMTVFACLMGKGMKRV
Carbonyl reductase [NADPH] 1 (Homo sapiens), sequence (P16152 whole entry, the tested form may be a part): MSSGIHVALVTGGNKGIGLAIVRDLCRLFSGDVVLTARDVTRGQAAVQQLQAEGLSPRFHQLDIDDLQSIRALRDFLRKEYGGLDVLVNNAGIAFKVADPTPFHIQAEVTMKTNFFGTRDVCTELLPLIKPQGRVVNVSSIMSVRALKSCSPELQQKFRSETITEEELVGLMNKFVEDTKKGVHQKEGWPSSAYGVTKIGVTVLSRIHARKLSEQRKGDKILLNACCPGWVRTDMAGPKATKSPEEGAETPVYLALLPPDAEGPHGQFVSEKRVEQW
Glycogen synthase kinase-3 beta (Homo sapiens), sequence (P49841 whole entry, looked up): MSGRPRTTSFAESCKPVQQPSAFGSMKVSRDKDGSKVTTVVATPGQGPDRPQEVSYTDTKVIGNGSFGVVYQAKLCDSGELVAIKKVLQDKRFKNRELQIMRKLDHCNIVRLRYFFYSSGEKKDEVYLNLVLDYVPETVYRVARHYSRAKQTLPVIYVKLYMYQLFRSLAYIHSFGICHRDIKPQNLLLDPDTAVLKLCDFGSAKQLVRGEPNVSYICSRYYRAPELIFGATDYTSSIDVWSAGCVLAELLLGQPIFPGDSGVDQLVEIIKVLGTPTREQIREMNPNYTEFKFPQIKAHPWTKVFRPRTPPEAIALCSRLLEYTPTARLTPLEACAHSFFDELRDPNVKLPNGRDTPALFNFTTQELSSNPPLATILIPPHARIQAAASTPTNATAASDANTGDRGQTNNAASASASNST

For the molecule `C=CC(=O)Nc1ccccc1Nc1nc(Nc2ccc(N3CCN(CCOCCOCCOCCNC(=O)CCCC[C@@H]4SC[C@@H]5NC(=O)N[C@@H]54)CC3)cc2)ncc1Cl`, the result in assay [1], in assay [2], in [3], in assay [4], in assay [5] and in [6] was Active. The result in [7], in [8], in assay [9], in assay [10], in [11] and in [12] was Active. For the same molecule, the outcome (in [13]; in assay [14]; in assay [15]; on Plastin-2 (Homo sapiens); in [16]; in [17]) was Active. In addition, in [18], the outcome was Active.
For `C=CC(=O)Nc1ccccc1Oc1nc(Nc2cnn(CCOC)c2)ncc1Cl`, in assay [19], the inhibition result is “Active”.
Turning to `COc1cc(O)c2c(c1)/C=C/C[C@H](O)[C@H](O)C(=O)/C=C\C[C@H](C)OC2=O`, the Activity in [20] turned out to be 1.4%.
